{"data": "Experimental data from different studies", "note": "Protocols differ between the studies behind these lines."}
{"SMILES": "CC1=C(C#N)[C@@H](c2ccc(C#N)cc2S(C)(=O)=O)NC(=O)N1c1cccc(C(F)(F)F)c1", "assay": "HPLC", "conditions": "pH 7.5", "chromatographic logD": 2.7}
{"SMILES": "N#CC(c1ccc(CNc2cccc3c2CN(C2CCC(=O)NC2=O)C3=O)cc1)N1CCOCC1 (stereo not shown)", "assay": "HPLC", "conditions": "pH 7.4", "chromatographic logD": 2}
{"SMILES": "CCOC(=O)C1=C(C)N/C(=C/c2cc(C)n(-c3cccnc3)c2C)C1=O", "assay": "HPLC", "conditions": "pH 7.4", "chromatographic logD": 1.9}
{"SMILES": "Cn1c(-c2nc3cc(C(=O)N4CCCC(N)C4)ccc3n2C)cc2ccccc21 (stereo not shown)", "assay": "HPLC", "conditions": "pH 7.4", "chromatographic logD": 2.8}
{"SMILES": "CO[C@H](C(=O)N1Cc2c(-c3ccc(C(=O)N4CCCc5ccccc54)cc3)cnn2C[C@H]1C(C)C)c1cnn(C)c1 (single isomer, unassigned)", "assay": "HPLC", "conditions": "pH 7.4", "chromatographic logD": 4.2}
{"SMILES": "CC(C)(C)C1=CC(=NNC(=O)c2ccc([N+](=O)[O-])cc2)C=C(C(C)(C)C)C1=O", "assay": "HPLC", "conditions": "pH 7.4", "chromatographic logD": 4.9}
{"SMILES": "CC(=O)Nc1nc(-c2c(F)cccc2F)cs1", "conditions": "pH 7.4", "chromatographic logD": 3.7}
{"SMILES": "CO[C@H](C(=O)N1Cc2c(-c3ccc(C(=O)N4CCCc5ccccc54)cn3)cnn2C[C@H]1C(C)C)c1cnn(C)c1 (single isomer, unassigned)", "assay": "HPLC", "conditions": "pH 7.4", "chromatographic logD": 3.1}
{"SMILES": "O=C(Nc1ccccc1C(=O)NC1CC1)c1cccc(N2CCCC2=O)c1", "conditions": "pH 7.4", "chromatographic logD": 4}
{"SMILES": "O=C(Nc1ccc2c(c1)B(O)OC2)Nc1ccc(F)c(C(F)(F)F)c1", "assay": "HPLC", "conditions": "pH 7.4", "chromatographic logD": 2.5}
{"SMILES": "C[C@@H]1Cn2ncc(-c3ccc(C(=O)N4CCCc5ccccc54)cc3)c2CN1C(=O)[C@H](C)c1ccccc1", "assay": "HPLC", "conditions": "pH 7.4", "chromatographic logD": 5.2}
{"SMILES": "CC1=C(C(N)=O)C(=O)/C(=C\\c2cc(C)n(-c3ccccc3C(F)(F)F)c2C)N1", "assay": "HPLC", "conditions": "pH 7.4", "chromatographic logD": 2.8}
{"SMILES": "C[C@@H]1Cn2ncc(-c3ccc(C(=O)N4CCCc5ccccc54)cc3)c2CN1C(=O)Cc1ccccc1", "assay": "HPLC", "conditions": "pH 7.4", "chromatographic logD": 4.9}
{"SMILES": "CCOC(=O)C1=C(C)N/C(=C/c2cc(C)n(-c3ccc(SC)cc3)c2C)C1=O", "assay": "HPLC", "conditions": "pH 7.4", "chromatographic logD": 3.3}
{"SMILES": "CC1=C(C#N)[C@@H](c2ccc(C#N)cc2)NC(=O)N1c1cccc(C(F)(F)F)c1", "assay": "HPLC", "conditions": "pH 7.5", "chromatographic logD": 2.8}
{"SMILES": "Cc1oc(-c2ccccc2)nc1C(=O)NCCN1CCCCCC1=O", "conditions": "pH 7.4", "chromatographic logD": 4.5}
{"SMILES": "CCOC(=O)C1=C(C)N/C(=C/c2cc(C)n(-c3ccc(CN4CCCCC4)cc3)c2C)C1=O", "assay": "HPLC", "conditions": "pH 7.4", "chromatographic logD": 2.7}
{"SMILES": "CO[C@H](C(=O)N1Cc2c(-c3ccc(C(=O)N4CCCc5ccccc54)cc3)cnn2C[C@H]1C(C)C)c1ccccc1 (single isomer, unassigned)", "assay": "HPLC", "conditions": "pH 7.4", "chromatographic logD": 5.4}
{"SMILES": "CCOC(=O)C1=C(C)N/C(=C/c2cc(C)n(-c3ccncc3)c2C)C1=O", "assay": "HPLC", "conditions": "pH 7.4", "chromatographic logD": 1.9}
{"SMILES": "Cc1cc(NC(=O)Nc2ccc3c(c2)OC(F)(F)O3)cc(C(F)(F)F)n1", "assay": "HPLC", "conditions": "pH 7.4", "chromatographic logD": 4.3}
{"SMILES": "CCn1c(-c2nc3ccc(C(=O)N4CCCC(N)C4)cc3n2C)cc2ccccc21 (stereo not shown)", "assay": "HPLC", "conditions": "pH 7.4", "chromatographic logD": 3}
{"SMILES": "CC1=C(C(=O)OC(C)(C)C)C(=O)/C(=C\\c2cc(C)n(-c3ccccc3C(F)(F)F)c2C)N1", "assay": "HPLC", "conditions": "pH 7.4", "chromatographic logD": 3.8}
